Experiments:
Format in all cases: functional
Conditions in all cases: read-out: GI
Candida albicans [1] = assay: Antifungal activity against Candida albicans 90028 assessed as growth inhibition at 1 ug/ml by CLSI M27-A3 method
Procedure, shortened: (§1)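 CLSI M27-A3 broth microdilution in RPMI, read after 48 h. Strains pre-grown 18 h in YEPD at 30°C. Final inoculum 0.5×10^2–2.5×10^3 cells/ml. Two-fold dilutions in RPMI came from a 1600 µg/ml stock in water with 9% DMSO; final DMSO was 0.09%. OD405 read, % inhibition = 100 − (CTW−SCW)/(GCW−SCW). Triplicate on three occasions, mean±SD.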

Candida albicans [2] = assay: Antifungal activity against Candida albicans CAI4 expressing delta-cph1 gene assessed as growth inhibition at 1 ug/ml by CLSI M27-A3 method; procedure, shortened: as §1
Candida albicans [3] = assay: Antifungal activity against Candida albicans CAI4 expressing delta-cph1 (CPH1) gene assessed as growth inhibition at 1 ug/ml by CLSI M27-A3 method; procedure, shortened: as §1
Candida albicans [4] = assay: Antifungal activity against Candida albicans CAI4 expressing delta-efg1 gene assessed as growth inhibition at 1 ug/ml by CLSI M27-A3 method
Procedure, shortened: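 CLSI M27-A3 broth microdilution in RPMI. Final inoculum 0.5×10^2 to 2.5×10^3 cells/ml. Seven two-fold concentrations from 0.25 to 16 µg/ml, with DMSO held at 0.09% (v/v) in all wells. Compound-free growth controls and sterility controls are run for each strain. […] Triplicate on three occasions.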

Candida albicans [5] = assay: Antifungal activity against Candida albicans CAI4 expressing delta-efg1 (EFG1) gene assessed as growth inhibition at 1 ug/ml by CLSI M27-A3 method; procedure, shortened: as §1
Candida albicans [6] = assay: Antifungal activity against Candida albicans CAI4 expressing delta-cph1/delta-efg1 gene assessed as growth inhibition at 1 ug/ml by CLSI M27-A3 method; procedure, shortened: as §1
Candida albicans [7] = assay: Antifungal activity against Candida albicans CAI4 expressing delta-cph1/delta-efg1 (EFG1) gene assessed as growth inhibition at 1 ug/ml by CLSI M27-A3 method; procedure, shortened: as §1

Measured: inhibition of growth at 1 µg/mL

C[C@@H]1[C@H](O)[C@@H](C)/C=C/C=C/C=C/C=C/C=C/C=C/C=C/[C@H](O[C@@H]2O[C@H](C)[C@@H](O)[C@H](N)[C@@H]2O)C[C@@H]2O[C@](O)(C[C@@H](O)C[C@@H](O)[C@H](O)CC[C@@H](O)C[C@@H](O)CC(=O)O[C@H]1C)C[C@H](O)[C@H]2C(=O)O [AMPHOTERICIN B]
100%: all assays above

— ChEMBL document CHEMBL3351861, “New synthetic sulfone derivatives inhibit growth, adhesion and the leucine arylamidase APE2 gene expression of Candida albicans in vitro” (2015)
